Laboratory results reported in ChEMBL document CHEMBL3097991, “A novel indigoid anti-tuberculosis agent” (Bioorg Med Chem Lett, 2014).
Converted amounts (≈) assume the structure as drawn.

Key:
[1] = tested on: Mycobacterium tuberculosis; experiment: Antimicrobial activity against Mycobacterium tuberculosis H37Rv by low oxygen recovery assay; assay type: functional
Outline: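 MIC determined against M. tuberculosis H37Rv held in the non-replicating phenotype under low oxygen, with growth assessed after recovery.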

[2] = tested on: Mycobacterium tuberculosis; experiment: Antimicrobial activity against Mycobacterium tuberculosis H37Rv infected in african green monkey Vero cells; assay type: functional
[3] = tested on: Mycobacterium tuberculosis; experiment: Ratio of MIC for Mycobacterium tuberculosis H37Rv in presence of 10% FBS to MIC for Mycobacterium tuberculosis H37Rv; assay type: functional
[4] = tested on: Mycobacterium tuberculosis; experiment: Ratio of MIC for Mycobacterium tuberculosis H37Rv by low oxygen recovery assay to MIC for Mycobacterium tuberculosis H37Rv; assay type: functional
[5] = tested on: Escherichia coli; experiment: Antimicrobial activity against Escherichia coli; assay type: functional
[6] = tested on: Mycobacterium tuberculosis; experiment: Antimicrobial activity against Mycobacterium tuberculosis H37Rv in presence of 4% BSA; assay type: functional
[7] = tested on: Candida albicans; experiment: Antimicrobial activity against Candida albicans; assay type: functional
[8] = tested on: Mycobacterium tuberculosis; experiment: Antimicrobial activity against Mycobacterium tuberculosis H37Rv in presence of 10% FBS; assay type: functional
[9] = tested on: Mycobacterium tuberculosis; experiment: Ratio of MIC for Mycobacterium tuberculosis H37Rv in presence of 4% BSA to MIC for Mycobacterium tuberculosis H37Rv; assay type: functional
[10] = tested on: Vero; experiment: Cytotoxicity against african green monkey Vero cells; assay type: cell-based; conditions: Chlorocebus sabaeus
[11] = tested on: Staphylococcus aureus; experiment: Antimicrobial activity against Staphylococcus aureus; assay type: functional
[12] = tested on: Mycolicibacterium smegmatis; experiment: Antimicrobial activity against Mycobacterium smegmatis; assay type: functional

Row | Structure (SMILES) | MIC [1] | MIC [2] | Ratio [3] | Ratio [4] | MIC [5] | MIC [6] | MIC [7] | MIC [8] | Ratio [9] | IC50 [10] | MIC [11] | MIC [12]
1 | O=C1C=Cc2nocc2/C1=C1/Nc2ccccc2C1=O | 5.3 µM (≈ 1.4 µg/mL) | 0.57 µM (≈ 0.151 µg/mL) | 1 | 10 | > 50 µM | 2.1 µM | > 50 µM | 0.57 µM | 3.7 | > 32 µM | > 50 µM | > 50 µM
2 | O=C1/C(=C2\Nc3ccccc3C2=O)Nc2ccccc21 [INDIGO] |  | > 32 µM |  |  |  |  |  |  |  |  |  | 
3 | O=C1Nc2ccccc2/C1=C1/Nc2ccccc2C1=O [INDIRUBIN] |  | > 32 µM |  |  |  |  |  |  |  |  |  | 
4 | O=C1Nc2ccccc2/C1=C1\C(=O)Nc2ccccc21 [ISOINDIGO] |  | 27 µM (≈ 7.08 µg/mL) |  |  |  |  |  |  |  |  |  | 
5 | NNC(=O)c1ccncc1 [ISONIAZID] | > 100 µM | 0.22 µM (≈ 0.0302 µg/mL) |  |  |  | 0.45 µM |  | 0.24 µM |  | > 100 µM |  | 18.9 µM (≈ 2.59 µg/mL)
6 | CO[C@H]1/C=C/O[C@@]2(C)Oc3c(C)c(O)c4c(O)c(c(/C=N/N5CCN(C)CC5)c(O)c4c3C2=O)NC(=O)/C(C)=C\C=C\[C@H](C)[C@H](O)[C@@H](C)[C@@H](O)[C@@H](C)[C@H](OC(C)=O)[C@@H]1C [RIFAMPIN] | 0.49 µM (≈ 0.403 µg/mL) | 0.038 µM (≈ 0.0313 µg/mL) |  |  |  | 0.089 µM |  | 0.21 µM |  | > 182 µM |  | 16.7 µM (≈ 13.7 µg/mL)
